How the values were obtained:
Test in all cases: BRET ratio titration, purified sensor
Assay type in all cases: binding
tVYN-NtΔ (NtYcgRΔ) = settings: read-out: KD(nM)^a; 3 nM sensor; pH 7.2, 100 mM KCl, 10 mM DTT, 0.1% BSA, 28 °C; Hill fit
How it was run: (§1)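 Coelenterazine-h substrate (60 μM in HEPES/KCl/300 mM ascorbate, pre-equilibrated ≥30 min at RT) added, 20 μL into 100 μL. Emission read at 460 and 530 nm, 28 °C, every 30 s for 10 min. BRET ratio taken at 2 min.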

Vcp229-Nt (NtYcgR) = settings: read-out: KD(nM)^a; 3 nM sensor; pH 7.2, 100 mM KCl, 10 mM DTT, 0.1% BSA, 28 °C; Hill fit
How it was run: as §1

VYN-Ec (EcYcgR) = molecular target: T1, VYN-Ec (EcYcgR) (Escherichia coli, UniProt P76010)
T1 sequence (P76010 1-244): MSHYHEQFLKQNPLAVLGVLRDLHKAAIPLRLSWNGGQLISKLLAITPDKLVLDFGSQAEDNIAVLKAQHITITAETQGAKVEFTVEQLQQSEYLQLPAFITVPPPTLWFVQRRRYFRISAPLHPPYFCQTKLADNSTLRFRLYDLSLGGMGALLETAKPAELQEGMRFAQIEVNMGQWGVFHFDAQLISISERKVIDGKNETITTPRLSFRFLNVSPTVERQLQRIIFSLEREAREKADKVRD
How it was run: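 Coelenterazine-h prepared at 60 μM in HEPES/KCl/300 mM ascorbate (≥30 min RT), then added. Emission at 460 and 530 nm read at 30 s intervals for 10 min, 28 °C; BRET ratio taken 2 min post-substrate.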

VYN-Tb (TbYcgR) = settings: read-out: KD(nM)^a; 3 nM sensor; pH 7.2, 100 mM KCl, 10 mM DTT, 0.1% BSA, 28 °C; Hill fit
How it was run: as §1

tVYN-Nt (NtYcgR) = settings: read-out: KD(nM)^a; 3 nM sensor; pH 7.2, 100 mM KCl, 10 mM DTT, 0.1% BSA, 28 °C; Hill fit
How it was run: as §1

Vcp173-Nt (NtYcgR) = settings: read-out: KD(nM)^a; 3 nM sensor; pH 7.2, 100 mM KCl, 10 mM DTT, 0.1% BSA, 28 °C; Hill fit
How it was run: as §1

VYN-Nt (NtYcgR) = settings: read-out: KD(nM)^a; 3 nM sensor; pH 7.2, 100 mM KCl, 10 mM DTT, 0.1% BSA, 28 °C; Hill fit
How it was run: as §1

Vcp157-Cp (CpYcgR) = settings: read-out: KD(nM)^a; 3 nM sensor; pH 7.2, 100 mM KCl, 10 mM DTT, 0.1% BSA, 28 °C; Hill fit
How it was run: as §1

tVYN-Tb (TbYcgR) = settings: read-out: KD(nM)^a; 3 nM sensor; pH 7.2, 100 mM KCl, 10 mM DTT, 0.1% BSA, 28 °C; Hill fit
How it was run: as §1

Nc1nc2c(ncn2[C@@H]2O[C@@H]3COP(=O)(O)O[C@H]4[C@@H](O)[C@H](n5cnc6c(=O)[nH]c(N)nc65)O[C@@H]4COP(=O)(O)O[C@H]3[C@H]2O)c(=O)[nH]1 [c-di-GMP]
Kd (tVYN-NtΔ (NtYcgRΔ)): 54 ± 4 nM | Kd (Vcp229-Nt (NtYcgR)): 14 ± 1 nM | Kd (VYN-Ec (EcYcgR)): 50 ± 4 nM | Kd (VYN-Tb (TbYcgR)): 8 ± 0.4 nM | Kd (tVYN-Nt (NtYcgR)): 20 ± 1 nM | Kd (Vcp173-Nt (NtYcgR)): 17 ± 4 nM | Kd (VYN-Nt (NtYcgR)): 14 ± 4 nM | Kd (Vcp157-Cp (CpYcgR)): 96 ± 6 nM | Kd (tVYN-Tb (TbYcgR)): 12 ± 1 nM
